Assay results taken from article PMC5474427 (EBioMedicine, 2016).

What was measured:
Phospho-b-Catenin (S675) = type: in vivo; details: A549 xenograft tumors, 2 h after final dose on day 20
Method in brief: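 Xenograft tumors were harvested 2 h after the last dose, flash frozen and lysed in buffer with protease and phosphatase inhibitors. Protein was measured by BCA. Lysates from individual mice in each group were pooled so each tumor contributed equal total protein. Western blots were imaged on an infrared imager. Pools were run once, with no statistical testing.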

palmitoyl-α-tubulin = assay: Tubulin palmitoylation in NSCLC cell lines; type: cell-based; details: A549 cells, 20 μM for 18 h
palmitoyl-β-tubulin = assay: Tubulin palmitoylation in NSCLC cell lines; type: cell-based; details: A549 cells, 20 μM for 18 h
[1] = Phase I, solid tumors; ref Dean et al., 2016; cited from earlier work
[2] = tested on: CALU6 NSCLC adenocarcinoma cell line xenograft; assay: CALU6 NSCLC xenograft tumor growth; type: in vivo, mice; details: CALU-6; TVB-3166 60 mg/kg oral once daily; paclitaxel 10 mg/kg iv every 4 days
Method in brief: (§1)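 Mice with NSCLC cell-line (CALU-6, A549) or patient-derived tumors were randomized by tumor size and dosed once mean tumor size reached 150–200 mm3; ≥10 mice/group. FASN inhibitor 60 mg/kg by oral gavage once daily; paclitaxel 10 mg/kg iv every 4 days or docetaxel 8 or 6 mg/kg iv every 7 days. In combinations, FASN inhibitor was given 2 h before taxane. TGI is % tumor growth from treatment start, drug vs vehicle groups.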

[3] = tested on: β-tubulin mRNA in 22Rv1 prostate tumor cells; assay: β-tubulin mRNA expression by RNA sequencing; type: cell-based; details: 22Rv1 cells, 48 h, 1 μM TVB-3166
xenograft tumor models = assay: Xenograft tumor models, summary statements across models; type: in vivo, mice; details: three NSCLC studies (CALU6, A549, CTG-0165_P + 6)
Method in brief: as §1

MRC-5 lung fibroblasts = type: cell-based; details: MRC-5 fibroblasts
[4] = tested on: 22Rv1 prostate tumor cells; assay: Soft agar colony formation; type: cell-based
Method in brief: (§2)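 Cells were plated in 0.35% agarose in IMDM with 10% FBS, 1% non-essential amino acids and 1% L-glutamine, containing a dose–response matrix of FASN inhibitor and paclitaxel. This layer sat over a 0.6% bacto-agar base in the same medium. A compound-containing liquid feeder layer was changed weekly. After 3–4 weeks, colonies were stained with 0.005% crystal violet and wells imaged.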

[5] = tested on: CALU6 non-small-cell lung tumor cells; assay: Soft agar colony formation; type: cell-based
Method in brief: as §2

SMILES: CC(=O)O[C@@]12CO[C@@H]1C[C@H](O)[C@@]1(C)C(=O)[C@H](O)C3=C(C)[C@@H](OC(=O)[C@H](O)[C@@H](NC(=O)OC(C)(C)C)c4ccccc4)C[C@@](O)([C@@H](OC(=O)c4ccccc4)[C@H]21)C3(C)C [Docetaxel]
- inhibition of β-catenin S675 phosphorylation (Phospho-b-Catenin (S675)): 25%

SMILES: CCCCCCCCCCCCCCC(Br)C(=O)O (stereo not drawn) [2-Bromo-Palmitate, 2-bromopalmitate]
- decrease of palmitoyl-α-tubulin level (palmitoyl-α-tubulin): 27%
- decrease of palmitoyl-β-tubulin level (palmitoyl-β-tubulin): 79%

SMILES: Cc1nnc(-c2cc(C(=O)N3CCC(c4ccc(C#N)cc4)CC3)c(C)cc2C2CCC2)[nH]1 [TVB-2640]
- oral bioavailability and pharmacokinetics [1]: excellent

SMILES: CC(=O)O[C@H]1C(=O)[C@@]2(C)[C@H]([C@H](OC(=O)c3ccccc3)[C@]3(O)C[C@H](OC(=O)[C@H](O)[C@@H](NC(=O)c4ccccc4)c4ccccc4)C(C)=C1C3(C)C)[C@]1(OC(C)=O)CO[C@@H]1C[C@@H]2O [Paclitaxel]
- TGI vs. vehicle [2]: 63%
- β-tubulin mRNA expression compared to DMSO [3]: no effect
- tumor growth inhibition, single agent (xenograft tumor models): 48–63%
- effect on microtubule organization in non-tumor cells (MRC-5 lung fibroblasts): very little effect
- soft agar colony growth ([4]; 3 nM paclitaxel): strong inhibition of colony growth
- soft agar colony growth ([4]; paclitaxel 0.3 or 1.0 nM): did not affect colony size or number
- soft agar colony growth ([5]; 3 nM paclitaxel): strong inhibition of colony growth
- soft agar colony growth ([5]; paclitaxel 0.3 or 1.0 nM): did not affect colony size or number
